Source: publication PMC6335621 (Chemical Science, 2018)

Tests used:
NCI-H460 [1] = experiment: Light-induced cytotoxicity assay; type: cell-based, human; conditions: for PI = IC50(dark)/IC50(light): NCI-H460, phototoxicity index
Outline: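 NCI-H460 cells were incubated with test compound, then exposed to visible light at 2.8 mW cm–2 for 1 h. […] Phototoxicity index = IC50(dark)/IC50(light).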

HepG2 = experiment: In vitro cytotoxicity; type: cell-based, human; conditions: read-out: IC50 HepG2; MTT assay, 72 h incubation
Outline: (§1)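 Cell lines: HeLa (cervical epithelial carcinoma), HepG2 (hepatocellular carcinoma), MCF-7 (breast carcinoma), HCT-116 (colorectal carcinoma), and HCC827 and NCI-H460 (non-small cell lung carcinoma).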

HCC827 = experiment: In vitro cytotoxicity; type: cell-based, human; conditions: read-out: IC50 HCC827; MTT assay, 72 h incubation
Outline: as §1

NCI-H460 [2] = experiment: In vitro cytotoxicity in the dark; type: cell-based, human; conditions: read-out: IC50 NCI-H460 (dark)
Outline: as §1

HCT116 = experiment: In vitro cytotoxicity; type: cell-based, human; conditions: read-out: IC50 HCT116; MTT assay, 72 h incubation
Outline: as §1

[3] = in CHCl3; cited from earlier work
[4] = Stability in the solid state and in CDCl3 solution; type: physicochemical

Q: Which “PI = IC50(dark)/IC50(light)” value (NCI-H460 [1]) does the source give for `N.N.[Cl][Pt][Cl]` [Cisplatin] here?
A: The value was 0.86.

Q: What about the “PI = IC50(dark)/IC50(light)” value (NCI-H460 [1]; listed as cisplatin) of the same molecule?
A: The value was under 1.

Q: And the IC50 (NCI-H460 [1]; read-out: IC50 NCI-H460 (light), visible light irradiation 2.8 mW cm^–2 for 1 h)?
A: Its IC50 is 4.61 ± 0.31 µM.

Q: And the IC50 (HepG2)?
A: The IC50 was 6.18 ± 0.82 µM.

Q: What about the IC50 (HCC827) of the same molecule?
A: The IC50 was 9.61 ± 0.81 µM.

Q: What about the IC50 (NCI-H460 [2]) of the same molecule?
A: Its IC50 is 3.96 ± 0.48 µM.

Q: What about the IC50 (HCT116) of the same molecule?
A: Its IC50 is 6.94 ± 0.54 µM.

Q: For `C1=Cc2nc1c(-c1ccccc1)c1ccc([nH]1)c(-c1ccccc1)c1nc(c(-c3ccccc3)c3ccc([nH]3)c2-c2ccccc2)C=C1` [H2tpp], which “Φso (quantum yield of singlet oxygen production)” value [3] is on record?
A: Its value is 0.55.

Q: For [Ir^III(F20tpp)(BIMe)Cl] [1d], which “Stable in the solid state and in CDCl3 solution for” value (shortened to “Stable”) [4] is on record?
A: Its value is 1 week.

Q: Which Decomposes within ([4]; under ambient conditions) does the source give for [Ir^III(F20tpp)(IMe)Cl] [1c] here?
A: Its Decomposes within is at most 1 days.

Q: With [Ir^III(tmp)(BIMe)Cl] [1b] as the molecule, how does the “Stable” value [4] read?
A: The value was 1 week.

Q: Which “Stable” value [4] does the source give for [Ir^III(tmp)(IMe)Cl] [1a] here?
A: The value was 1 week.
